Calls of active or inactive are those of the source. The calls are words filed in the database; no cut-off is given here.
How the values were obtained:
[1] = target: T1, Cannabinoid receptor 2 (Homo sapiens, UniProt P34972); assay: Inverse agonist activity at human CB2 receptor expressed in CHO cell membrane assessed as increase in forskolin-stimulated cAMP production by scintillation counting analysis; assay type: functional, cell membranes
[2] = target: T1, Cannabinoid receptor 2; assay: Inverse agonist activity at human CB2 receptor expressed in CHO cell membrane assessed as increase in forskolin-stimulated cAMP production at 10 uM by scintillation counting analysis relative to WIN55212-2
Summary of the method: (§1)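 Whole hCB₂ CHO cells (1 × 10⁶/assay) in HEPES-buffered saline with glucose, pH 7.4, preincubated 10 min at 37 °C with 0.5 mM Ro 20-1724. Compound at 1 or 10 μM with 1 μM forskolin. Stopped with cold 6% TCA, ether-extracted; cAMP measured by [³H]cAMP competition binding with adrenal binding protein. Expressed as % increase versus WIN 55,212-2 (set −100%); n = 4.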

[3] = target: T1, Cannabinoid receptor 2; assay: Inverse agonist activity at human CB2 receptor expressed in CHO cell membrane assessed as increase in forskolin-stimulated cAMP production at 1 uM by scintillation counting analysis relative to WIN55212-2; summary of the method: as §1
[4] = species on record: Homo sapiens; assay: Selectivity index, ratio of Ki for human CB1 receptor to Ki for human CB2 receptor
[5] = target: T1, Cannabinoid receptor 2; assay: Displacement of [3H]CP-55940 from human CB2 receptor expressed in CHO cell membrane after 60 mins by scintillation counting analysis; assay type: cell membranes
Summary of the method: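 Human CB₂-expressing CHO cell membranes in 50 mM Tris-HCl, 0.5% BSA, 5 mM MgCl₂, 1 mM EDTA, pH 7.4. Binding of 0.5 nM [³H]CP-55,940 competed with 1 nM–10 μM compound for 60 min at 30 °C, then GF/C filtration and scintillation counting. Ki by Cheng-Prusoff from IC50; mean SEM of n = 4.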

[6] = target: T2, Cannabinoid receptor 1 (Homo sapiens, UniProt P21554); assay: Displacement of [3H]CP-55940 from human CB1 receptor expressed in CHO cell membrane after 90 mins by scintillation counting analysis; assay type: cell membranes
Summary of the method: (§2)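 Membranes from CHO cells stably expressing human CB₁ (G418-maintained), suspended in 50 mM Tris-HCl, 0.5% BSA, 5 mM MgCl₂, 2.5 mM EDTA, pH 7.4. Displacement of 0.5 nM [³H]CP-55,940 by 1 nM–10 μM compound, 90 min, 30 °C. Filtration on GF/C, scintillation counting. Cheng-Prusoff Ki, LIGAND fitting; mean SEM, n = 4.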

[7] = target: T2, Cannabinoid receptor 1; assay: Displacement of [3H]CP-55940 from human CB1 receptor expressed in CHO cell membrane at > 10 uM after 90 mins by scintillation counting analysis; assay type: cell membranes; summary of the method: as §2
[8] = target: Cannabinoid receptor 1 (Rattus norvegicus) (UniProt P20272); assay: Displacement of [3H]CP-55940 from Sprague-Dawley rat brain CB1 receptor at > 10 uM after 90 mins by scintillation counting analysis
Summary of the method: (§3)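 Competition with [³H]CP-55,940 (1.0 nM stated in rat CB₁ section; 0.5 nM in general protocol) against 1 nM–10 μM compound, 90 min at 30 °C. GF/C filtration, scintillation counting. Ki via Cheng-Prusoff; mean SEM, n = 4.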

[9] = target: Cannabinoid receptor 1 (Rattus norvegicus, UniProt P20272); assay: Displacement of [3H]CP-55940 from Sprague-Dawley rat brain CB1 receptor after 90 mins by scintillation counting analysis; summary of the method: as §3
[10] = target: T3, Cannabinoid receptor 2 (Rattus norvegicus, UniProt Q9QZN9); assay: Displacement of [3H]CP-55940 from Sprague-Dawley rat spleen CB2 receptor after 60 mins by scintillation counting analysis
T3 sequence (Q9QZN9 whole entry): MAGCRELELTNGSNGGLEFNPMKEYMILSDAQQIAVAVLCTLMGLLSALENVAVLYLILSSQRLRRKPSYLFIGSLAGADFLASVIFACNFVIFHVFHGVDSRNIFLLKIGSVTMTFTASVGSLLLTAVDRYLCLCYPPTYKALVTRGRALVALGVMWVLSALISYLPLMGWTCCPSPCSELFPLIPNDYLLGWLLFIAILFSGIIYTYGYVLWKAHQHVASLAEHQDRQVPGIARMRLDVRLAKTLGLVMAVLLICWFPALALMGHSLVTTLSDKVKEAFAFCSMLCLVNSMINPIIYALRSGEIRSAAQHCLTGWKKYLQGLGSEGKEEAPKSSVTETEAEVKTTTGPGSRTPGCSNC
Summary of the method: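 Competed against 0.5 nM [³H]CP-55,940 using 1 nM–10 μM compound for 60 min at 30 °C. Bound ligand collected on GF/C filters and counted. Ki from IC50 by Cheng-Prusoff; mean SEM of n = 4.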

[11] = target: T1, Cannabinoid receptor 2; assay: Inverse agonist activity at human CB2 receptor expressed in CHO cell membrane assessed as increase in forskolin-stimulated cAMP production at 1 to 10 uM by scintillation counting analysis in presence of WIN55212-2

T2 sequence (P21554 whole entry): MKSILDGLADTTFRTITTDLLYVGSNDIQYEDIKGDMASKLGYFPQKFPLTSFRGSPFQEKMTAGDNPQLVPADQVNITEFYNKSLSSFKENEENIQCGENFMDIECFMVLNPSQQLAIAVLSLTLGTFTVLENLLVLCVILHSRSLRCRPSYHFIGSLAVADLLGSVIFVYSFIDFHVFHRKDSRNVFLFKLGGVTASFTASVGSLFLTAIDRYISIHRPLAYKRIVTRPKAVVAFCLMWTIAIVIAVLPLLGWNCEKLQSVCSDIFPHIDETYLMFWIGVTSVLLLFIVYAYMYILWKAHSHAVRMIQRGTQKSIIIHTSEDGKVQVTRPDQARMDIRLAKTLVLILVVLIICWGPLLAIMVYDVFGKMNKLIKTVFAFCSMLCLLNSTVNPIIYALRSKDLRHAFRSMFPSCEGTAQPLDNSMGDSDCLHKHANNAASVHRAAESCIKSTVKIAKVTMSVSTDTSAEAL
T1 sequence (P34972 whole entry): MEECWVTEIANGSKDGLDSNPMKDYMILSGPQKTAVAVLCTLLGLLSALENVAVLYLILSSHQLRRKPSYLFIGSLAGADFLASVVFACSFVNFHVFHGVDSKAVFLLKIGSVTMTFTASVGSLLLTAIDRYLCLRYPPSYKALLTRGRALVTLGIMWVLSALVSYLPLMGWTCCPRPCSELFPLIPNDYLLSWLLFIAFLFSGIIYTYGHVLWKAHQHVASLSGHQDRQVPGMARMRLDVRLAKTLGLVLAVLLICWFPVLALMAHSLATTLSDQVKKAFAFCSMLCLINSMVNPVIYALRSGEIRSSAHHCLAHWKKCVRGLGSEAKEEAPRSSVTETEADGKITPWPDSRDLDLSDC
Sequence of Cannabinoid receptor 1 (Rattus norvegicus) (P20272 whole entry): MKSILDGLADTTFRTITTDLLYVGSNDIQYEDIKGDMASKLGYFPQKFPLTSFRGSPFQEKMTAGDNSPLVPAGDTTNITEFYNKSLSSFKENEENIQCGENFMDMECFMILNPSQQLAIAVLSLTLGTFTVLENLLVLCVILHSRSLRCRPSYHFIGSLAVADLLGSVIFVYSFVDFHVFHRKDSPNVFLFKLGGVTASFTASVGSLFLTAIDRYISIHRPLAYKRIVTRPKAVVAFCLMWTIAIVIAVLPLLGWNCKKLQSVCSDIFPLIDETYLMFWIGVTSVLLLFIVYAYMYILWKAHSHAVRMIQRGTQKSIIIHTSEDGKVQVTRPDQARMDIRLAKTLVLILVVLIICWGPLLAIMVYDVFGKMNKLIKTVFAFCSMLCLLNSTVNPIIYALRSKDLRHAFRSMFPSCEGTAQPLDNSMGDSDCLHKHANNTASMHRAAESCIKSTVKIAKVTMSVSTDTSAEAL
Sequence of Cannabinoid receptor 1 (Rattus norvegicus, UniProt P20272) (P20272 whole entry): as above

Structure (SMILES) | EC50 [1] | Activity [2] | Activity [3] | Ratio Ki [4] | Ki [5] | Ki [6] | Activity [7] | Activity [8] | Ki [9] | Ki [10] | Activity [11]
CCCCCn1cc(C(=O)NC23CC4CC(CC(C4)C2)C3)c(=O)n2nc(-c3ccccc3)cc12 | 195 nM | 195% | 163% | > 3910 | 2.56 nM | > 10000 nM | 43% | 40% | > 10000 nM | 2.74 nM | 
CCCCCn1cc(C(=O)NC23CC4CC(CC(C4)C2)C3)c(=O)n2nc(CC)cc12 | 95 nM | 243% | 173% | 143 | 0.84 nM | 120 nM |  |  | 150 nM | 0.96 nM | Active
CCCCCn1cc(C(=O)NC23CC4CC(CC(C4)C2)C3)c(=O)n2nc(-c3ccc(Cl)cc3)cc12 |  | 183% | 144% | > 2580 | 3.88 nM | > 10000 nM | 13% | 10% | > 10000 nM | 4.21 nM | 
CCCCCn1cc(C(=O)NC2CCCCC2)c(=O)n2nc(-c3ccc(Cl)cc3Cl)cc12 |  | 65% | 45% | > 192 | 52 nM | > 10000 nM | 38% | 47% | > 10000 nM | 60 nM | 
CCCCCn1cc(C(=O)NC23CC4CC(CC(C4)C2)C3)c(=O)n2nc(-c3ccc(C)s3)cc12 |  | 68% | 38% | > 862 | 11.6 nM | > 10000 nM | 31% | 33% | > 10000 nM | 12.2 nM | 
CCCCCn1cc(C(=O)NC2CCCCC2)c(=O)n2nc(-c3ccccc3Cl)cc12 |  | 55% | 37% | > 212 | 47 nM | > 10000 nM | 34% | 40% | > 10000 nM | 52 nM | 
CCCCCn1cc(C(=O)NC23CC4CC(CC(C4)C2)C3)c(=O)n2nc(-c3ccccc3Cl)cc12 |  | 136% | 114% | > 1610 | 6.21 nM | > 10000 nM | 41% | 48% | > 10000 nM | 6.32 nM | 
CCCCCn1cc(C(=O)NC2CCCCCC2)c(=O)n2nc(-c3ccc(Cl)cc3Cl)cc12 |  | 77% | 61% | > 270 | 37 nM | > 10000 nM | 39% | 49% | > 10000 nM | 40 nM | 
CCCCCn1cc(C(=O)NC2CCCCCC2)c(=O)n2nc(-c3ccccc3C)cc12 |  | 125% | 107% | > 1120 | 8.93 nM | > 10000 nM | 34% | 45% | > 10000 nM | 9.53 nM | 
CCCCCn1cc(C(=O)NC23CC4CC(CC(C4)C2)C3)c(=O)n2nc(-c3ccco3)cc12 |  | 124% | 107% | > 2030 | 4.92 nM | > 10000 nM | 34% | 40% | > 10000 nM | 5.14 nM | 
CCCCCn1cc(C(=O)NC2CCCCC2)c(=O)n2nc(-c3ccc(Cl)cc3)cc12 |  | 94% | 79% | > 181 | 55 nM | > 10000 nM | 15% | 8% | > 10000 nM | 58 nM | 
CCCCCn1cc(C(=O)NC23CC4CC(CC(C4)C2)C3)c(=O)n2nc(-c3ccccc3C)cc12 |  | 184% | 155% | > 3500 | 2.86 nM | > 10000 nM | 22% | 30% | > 10000 nM | 3.21 nM | 
CCCCCn1cc(C(=O)NC2CCCCCC2)c(=O)n2nc(C(C)(C)C)cc12 | 351 nM | 213% | 151% | 84 | 7.22 nM | 605 nM |  |  | 650 nM | 7.52 nM | 
CCCCCn1cc(C(=O)NC2CCCCC2)c(=O)n2nc(-c3ccccc3C)cc12 |  | 94% | 73% | > 250 | 40 nM | > 10000 nM | 16% | 30% | > 10000 nM | 48 nM | 
